Experiment [1] addresses T1, Adenosine receptor A1 (Rattus norvegicus, UniProt P25099).
T1 sequence (P25099 whole entry): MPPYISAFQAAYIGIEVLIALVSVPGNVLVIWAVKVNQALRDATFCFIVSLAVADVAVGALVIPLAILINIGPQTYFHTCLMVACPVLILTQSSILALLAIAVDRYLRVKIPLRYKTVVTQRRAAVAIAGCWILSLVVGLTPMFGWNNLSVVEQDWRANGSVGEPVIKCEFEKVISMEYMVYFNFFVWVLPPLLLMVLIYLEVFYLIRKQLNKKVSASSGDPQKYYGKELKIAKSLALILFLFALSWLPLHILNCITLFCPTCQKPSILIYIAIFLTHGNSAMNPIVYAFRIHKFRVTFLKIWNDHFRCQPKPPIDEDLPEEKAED
Kind of experiment: Displacement of [3H]CCPA from adenosine A1 receptor in rat brain cortex. It is filed as tissue-based.

Experiment [2] addresses T2, Adenosine receptor A1 (Homo sapiens, UniProt P30542).
T2 sequence (P30542 whole entry): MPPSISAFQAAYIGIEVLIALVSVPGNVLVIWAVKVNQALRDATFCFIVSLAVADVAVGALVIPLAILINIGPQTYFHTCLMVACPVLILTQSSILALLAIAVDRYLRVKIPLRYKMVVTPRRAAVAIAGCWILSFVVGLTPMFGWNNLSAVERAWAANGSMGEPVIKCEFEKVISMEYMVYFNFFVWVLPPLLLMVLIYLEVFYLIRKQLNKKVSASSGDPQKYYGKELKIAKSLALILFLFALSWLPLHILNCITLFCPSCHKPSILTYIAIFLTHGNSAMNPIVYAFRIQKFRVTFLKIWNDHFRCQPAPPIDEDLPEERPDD
Kind of experiment: Displacement of [3H]CCPA from human recombinant adenosine A1 receptor.

Experiment [3] concerns the target T3, Adenosine receptor A2a (Rattus norvegicus, UniProt P30543). In words: Displacement of [3H]CGS21680 from adenosine A2A receptor in rat brain striatum. It is filed as tissue-based.
For experiment [4], the target named is T4, Adenosine receptor A2a (Homo sapiens, UniProt P29274). In words: Displacement of [3H]CGS21680 from human recombinant adenosine A2A receptor.
The next experiment has as its target T5, Adenosine receptor A2b (Homo sapiens, UniProt P29275).
T5 sequence (P29275 whole entry): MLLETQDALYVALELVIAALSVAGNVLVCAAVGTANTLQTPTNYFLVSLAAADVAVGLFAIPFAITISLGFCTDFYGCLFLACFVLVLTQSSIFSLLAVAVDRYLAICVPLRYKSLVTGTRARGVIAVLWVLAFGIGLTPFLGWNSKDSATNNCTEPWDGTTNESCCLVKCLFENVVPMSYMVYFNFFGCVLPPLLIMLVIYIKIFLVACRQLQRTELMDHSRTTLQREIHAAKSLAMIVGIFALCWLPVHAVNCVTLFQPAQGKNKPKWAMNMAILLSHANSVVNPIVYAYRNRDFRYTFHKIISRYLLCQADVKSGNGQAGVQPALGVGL
Kind of experiment: Displacement of [3H]PSB-603 from human recombinant adenosine A2B receptor expressed in CHO cells after 75 mins by liquid scintillation assay. Format: cell-based.

The target in experiment [5] is T6, Adenosine receptor A3 (Homo sapiens, UniProt P0DMS8).
T6 sequence (P0DMS8 whole entry): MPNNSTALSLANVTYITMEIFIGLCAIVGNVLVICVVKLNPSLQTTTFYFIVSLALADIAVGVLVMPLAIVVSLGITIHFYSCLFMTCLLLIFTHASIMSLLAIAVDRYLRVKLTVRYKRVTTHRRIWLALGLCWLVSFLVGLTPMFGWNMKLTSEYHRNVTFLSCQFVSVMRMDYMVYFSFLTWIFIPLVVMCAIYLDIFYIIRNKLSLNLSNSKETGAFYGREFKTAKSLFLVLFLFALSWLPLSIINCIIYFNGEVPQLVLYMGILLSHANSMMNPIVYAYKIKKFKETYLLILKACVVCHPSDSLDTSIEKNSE
Kind of experiment: Displacement of [3H]PSB-11 from human recombinant adenosine A3 receptor expressed in CHO cells. It is filed as cell-based. Summed up: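 Competition binding at human recombinant A3 receptor with [3H]PSB-11 as radioligand; Ki reported as mean ± SEM from three experiments.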

Experiment [6] has as its target T6, Adenosine receptor A3. Kind of experiment: Displacement of [3H]NECA from human recombinant adenosine A3 receptor.
Experiment [7] deals with T4, Adenosine receptor A2a. Kind of experiment: Agonist activity at human adenosine A2A receptor expressed in CHO-K1 cells by cAMP accumulation assay. Format: functional, cell-based.
For experiment [8], the target named is T3, Adenosine receptor A2a. Kind of experiment: Displacement of [3H]MSX-2 from adenosine A2A receptor in rat brain striatum. It is filed as tissue-based.
For experiment [9], the target named is T7, Adenosine receptor A2b (Rattus norvegicus) (UniProt P29276).
T7 sequence (whole entry): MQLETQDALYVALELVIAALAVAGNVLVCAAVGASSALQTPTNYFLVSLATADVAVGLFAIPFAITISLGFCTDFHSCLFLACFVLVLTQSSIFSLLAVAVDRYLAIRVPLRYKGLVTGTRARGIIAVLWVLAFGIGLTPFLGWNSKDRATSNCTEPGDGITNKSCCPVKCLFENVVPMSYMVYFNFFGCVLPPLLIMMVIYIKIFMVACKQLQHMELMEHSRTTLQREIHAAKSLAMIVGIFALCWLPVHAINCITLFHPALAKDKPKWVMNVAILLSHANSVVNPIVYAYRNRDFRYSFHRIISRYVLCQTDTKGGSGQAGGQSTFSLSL
Kind of experiment: Antagonist activity at adenosine A2B receptor in Wistar rat ileum/jejunum segment assessed as reversal of TNBS-induced inhibition of Ach-induced contraction at 10 uM after 30 mins. Format: functional, tissue-based. The arrangement: scale not given: the % may be the effect or the level left. The gist of the method: (§1)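 Ex vivo rat ileum/jejunum segments; contractions evoked by acetylcholine 1 mM, expressed as % of Ach contraction without drug (100%). Acute inflammation induced by TNBS 10 mM, with the A2B antagonist (1–100 μM) preincubated alongside TNBS. Means ± SEM of seven experiments.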

Experiment [10] deals with T7, Adenosine receptor A2b (Rattus norvegicus). In words: Antagonist activity at adenosine A2B receptor in Wistar rat ileum/jejunum segment assessed as reversal of TNBS-induced inhibition of Ach-induced contraction at 100 uM after 30 mins. It is filed as functional, tissue-based. The arrangement: scale not given: the % may be the effect or the level left. Summed up: as §1

The target is the same in experiment [11]. In words: Antagonist activity at adenosine A2B receptor in Wistar rat ileum/jejunum segment assessed as reversal of TNBS-induced inhibition of Ach-induced contraction after 30 mins. Format: functional, tissue-based. Summed up: as §1

Among the data in ChEMBL document CHEMBL2040767, “Development of Polar Adenosine A2A Receptor Agonists for Inflammatory Bowel Disease: Synergism with A2B Antagonists” (ACS Med Chem Lett, 2011) are Ki, EC50 and Activity values, retold here.

T4 sequence (P29274 whole entry): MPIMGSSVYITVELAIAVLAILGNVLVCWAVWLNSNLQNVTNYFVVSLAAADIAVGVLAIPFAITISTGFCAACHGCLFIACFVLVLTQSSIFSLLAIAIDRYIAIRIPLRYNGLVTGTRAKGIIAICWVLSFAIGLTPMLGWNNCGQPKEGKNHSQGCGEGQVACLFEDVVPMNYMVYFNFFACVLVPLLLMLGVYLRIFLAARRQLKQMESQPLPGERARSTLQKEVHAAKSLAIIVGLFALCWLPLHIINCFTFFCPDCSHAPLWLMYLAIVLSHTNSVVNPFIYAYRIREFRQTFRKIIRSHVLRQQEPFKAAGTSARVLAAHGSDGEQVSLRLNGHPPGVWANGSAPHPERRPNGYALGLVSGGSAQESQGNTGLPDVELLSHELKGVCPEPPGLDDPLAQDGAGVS
T3 sequence (P30543 whole entry): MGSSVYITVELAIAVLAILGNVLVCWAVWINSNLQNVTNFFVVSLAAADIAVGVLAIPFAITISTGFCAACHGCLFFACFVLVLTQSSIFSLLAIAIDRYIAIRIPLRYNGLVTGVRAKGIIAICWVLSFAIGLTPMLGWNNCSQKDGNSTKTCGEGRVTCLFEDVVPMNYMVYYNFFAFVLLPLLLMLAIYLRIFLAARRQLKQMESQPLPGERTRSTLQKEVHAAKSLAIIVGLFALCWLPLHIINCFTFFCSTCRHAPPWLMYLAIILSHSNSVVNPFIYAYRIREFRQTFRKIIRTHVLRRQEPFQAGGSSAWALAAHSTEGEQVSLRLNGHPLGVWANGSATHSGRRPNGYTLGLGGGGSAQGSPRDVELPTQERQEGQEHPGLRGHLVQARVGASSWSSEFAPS

For `Nc1nc(SCCc2ccc(S(=O)(=O)O)cc2)nc2c1ncn2[C@@H]1O[C@H](CO)[C@@H](O)[C@H]1O`, the Ki was not below 10 µM at Adenosine receptor A1 [1]; 0.541 µM on Adenosine receptor A1 [2]; 0.0444 µM on Adenosine receptor A2a [3]; 0.36 µM on Adenosine receptor A2a [4]; more than 10 µM on Adenosine receptor A2b; more than 10 µM at Adenosine receptor A3 [5]. Also, the Ki at Adenosine receptor A3 [6] was more than 1 µM. This compound also came in with an EC50 at Adenosine receptor A2a [7] of 0.117 µM.

With `Nc1nc(S(=O)(=O)CCc2ccc(S(=O)(=O)O)cc2)nc2c1ncn2[C@@H]1O[C@H](CO)[C@@H](O)[C@H]1O`, the Ki was 1.8 µM at Adenosine receptor A1 [1]; 0.545 µM at Adenosine receptor A1 [2]; more than 10 µM at Adenosine receptor A2a [3]; more than 10 µM at Adenosine receptor A2a [4]; more than 10 µM on Adenosine receptor A3 [5].

With `Nc1nc(SCC(=O)O)nc2c1ncn2[C@@H]1O[C@H](CO)[C@@H](O)[C@H]1O`, the Ki at Adenosine receptor A1 [1] is 1.93 µM; on Adenosine receptor A2a [8] it was more than 10 µM; at Adenosine receptor A2a [4], more than 10 µM; at Adenosine receptor A3 [5], more than 10 µM.

For the compound `Nc1nc(SCCc2ccc(C(=O)O)cc2)nc2c1ncn2[C@@H]1O[C@H](CO)[C@@H](O)[C@H]1O`, the Ki at Adenosine receptor A1 [1] is 1.01 µM; at Adenosine receptor A1 [2], 0.404 µM; at Adenosine receptor A2a [3] it was 0.152 µM; at Adenosine receptor A2a [4] it was not below 10 µM; on Adenosine receptor A2b, more than 10 µM; on Adenosine receptor A3 [5], more than 10 µM. Further, the Ki at Adenosine receptor A3 [6] is more than 1 µM.

For the compound `CCCn1c(=O)[nH]c2nc(-c3ccc(S(=O)(=O)N4CCN(Cc5ccccc5)CC4)cc3)[nH]c2c1=O`, the Activity in experiment [9] was 53.3%; in experiment [10] it was 86.1%; in experiment [11], “Dose-dependent effect”.
